Results published in publication PMC8183215 (Journal for Immunotherapy of Cancer, 2021).
Residues, ends and D or L forms follow the SMILES beside them.

Experiment: In vitro plasma stability
Format: in vitro ADME
Conditions: rat, pH 7.4
Outline: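 Test compound prepared as a 1000 ng/mL stock in 0.01 M Tris-HCl (pH 7.4), then mixed in equal volume with rat plasma and incubated at 37 °C. Samples were taken at 0, 2, 5, 10, 30 and 60 min, and methanol was added to precipitate protein. After centrifugation at 12 000 rpm for 15 min and a second spin of the supernatant, UPLC-MS peak areas gave the half-life.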

SMILES | half-life at 500 ng/mL [min]
CC(C)C[C@H](NC(=O)[C@H](CCCCN)NC(=O)[C@H](CCCNC(=N)N)NC(=O)[C@@H]1CCCN1C(=O)[C@H](CCC(=O)O)NC(=O)CNC(=O)[C@H](Cc1ccc(O)cc1)NC(=O)[C@H](C)NC(=O)[C@@H](N)CO)C(=O)O [peptide 1] (H-SAYGEPRKL-OH; N-terminus and C-terminus assumed) | ~5
CC[C@H](C)[C@H](NC(=O)[C@@H](N)[C@@H](C)O)C(=O)N[C@@H](Cc1c[nH]c2ccccc12)C(=O)N[C@@H](CCSC)C(=O)N[C@@H](CC(C)C)C(=O)N[C@@H](CC(C)C)C(=O)N[C@@H](CCSC)C(=O)N[C@@H](CC(C)C)C(=O)N[C@@H](CCC(N)=O)C(=O)O [peptide 2] (H-TIWMLLMLQ-OH) | ~5
